Measurements from ChEMBL document CHEMBL1154352, “Toll-like receptor 7 selective synthetic oligoribonucleotide agonists: synthesis and structure-activity relationship studies” (J Med Chem, 2009).
Calls of active or inactive are those of the source. The rule behind the calls is not given here.

Key:
[1] = target: T1, Toll-like receptor 7 (Homo sapiens) (UniProt Q9NYK1); test: Activation of human TLR7 expressed in HEK293XL assessed as fold induction of NF-kappaB activity at 50 ug/ml after 18 hrs by reporter gene assay relative to control
T1 sequence (whole entry): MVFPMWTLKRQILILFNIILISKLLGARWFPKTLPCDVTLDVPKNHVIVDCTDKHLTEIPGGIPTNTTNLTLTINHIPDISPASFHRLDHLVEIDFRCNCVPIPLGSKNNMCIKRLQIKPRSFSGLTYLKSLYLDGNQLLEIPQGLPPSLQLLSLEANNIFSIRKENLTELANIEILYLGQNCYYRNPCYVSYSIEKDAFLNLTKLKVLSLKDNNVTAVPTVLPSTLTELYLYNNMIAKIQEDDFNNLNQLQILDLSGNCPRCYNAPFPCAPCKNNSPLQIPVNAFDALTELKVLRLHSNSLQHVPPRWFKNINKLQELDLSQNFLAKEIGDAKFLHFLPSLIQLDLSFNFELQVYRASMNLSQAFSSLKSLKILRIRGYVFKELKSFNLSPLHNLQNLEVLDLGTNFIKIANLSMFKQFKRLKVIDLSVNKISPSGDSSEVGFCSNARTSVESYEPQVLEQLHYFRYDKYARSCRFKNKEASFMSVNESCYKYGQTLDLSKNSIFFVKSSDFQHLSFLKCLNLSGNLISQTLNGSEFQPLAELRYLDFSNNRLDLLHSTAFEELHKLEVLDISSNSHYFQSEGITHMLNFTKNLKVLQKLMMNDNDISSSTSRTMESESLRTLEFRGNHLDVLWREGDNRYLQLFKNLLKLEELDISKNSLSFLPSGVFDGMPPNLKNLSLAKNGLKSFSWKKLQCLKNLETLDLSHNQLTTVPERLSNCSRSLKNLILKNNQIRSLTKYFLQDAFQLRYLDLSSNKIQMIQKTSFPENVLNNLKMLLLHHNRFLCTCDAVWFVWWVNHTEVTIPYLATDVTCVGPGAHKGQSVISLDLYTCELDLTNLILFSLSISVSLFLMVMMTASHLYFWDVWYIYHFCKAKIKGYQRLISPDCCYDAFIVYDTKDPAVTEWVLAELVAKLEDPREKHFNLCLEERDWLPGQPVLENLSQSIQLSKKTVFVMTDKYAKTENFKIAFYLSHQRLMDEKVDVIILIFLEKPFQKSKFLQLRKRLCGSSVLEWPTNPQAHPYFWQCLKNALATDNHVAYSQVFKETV
Method in brief: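 HEK293 cells stably expressing human TLR7 or TLR8, transiently transfected with SEAP reporter plasmid; medium replaced, SIMRA compounds added, 18 h incubation. Supernatant SEAP measured by QuantiBlue; expressed as fold increase in NF-κB activity over PBS control. Tabulated data at 50 μg/mL, representative of three independent experiments.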

PBMC [2] = test: Immunomodulatory activity in human PBMC assessed as induction of IFN-alpha at 100 ug/ml after 24 hrs
Homo sapiens = species: Homo sapiens; test: Ratio of human TLR7 activity to human TLR8 activity
Method in brief: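 TLR7/TLR8 ratio computed from fold NF-κB (SEAP reporter) activation in HEK293 cells stably expressing human TLR7 versus TLR8, compounds at 50 μg/mL, 18 h exposure; representative of three independent experiments.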

PBMC [3] = test: Immunomodulatory activity in human PBMC assessed as induction of TNFalpha at 100 ug/ml after 24 hrs; type: functional, cell-based
Method in brief: (§1)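 Human PBMCs plated at 5 × 10^6 cells/mL; compounds dissolved in PBS added at various concentrations, 37 °C for 24 h. Supernatant cytokines/chemokines quantified with human Luminex multiplex kit.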

[4] = target: T2, Toll-like receptor 9 (Mus musculus) (UniProt Q9EQU3); test: Activation of mouse TLR9 expressed in HEK293 assessed as induction of NF-kappaB activity reporter gene assay; type: cell-based
T2 sequence (whole entry): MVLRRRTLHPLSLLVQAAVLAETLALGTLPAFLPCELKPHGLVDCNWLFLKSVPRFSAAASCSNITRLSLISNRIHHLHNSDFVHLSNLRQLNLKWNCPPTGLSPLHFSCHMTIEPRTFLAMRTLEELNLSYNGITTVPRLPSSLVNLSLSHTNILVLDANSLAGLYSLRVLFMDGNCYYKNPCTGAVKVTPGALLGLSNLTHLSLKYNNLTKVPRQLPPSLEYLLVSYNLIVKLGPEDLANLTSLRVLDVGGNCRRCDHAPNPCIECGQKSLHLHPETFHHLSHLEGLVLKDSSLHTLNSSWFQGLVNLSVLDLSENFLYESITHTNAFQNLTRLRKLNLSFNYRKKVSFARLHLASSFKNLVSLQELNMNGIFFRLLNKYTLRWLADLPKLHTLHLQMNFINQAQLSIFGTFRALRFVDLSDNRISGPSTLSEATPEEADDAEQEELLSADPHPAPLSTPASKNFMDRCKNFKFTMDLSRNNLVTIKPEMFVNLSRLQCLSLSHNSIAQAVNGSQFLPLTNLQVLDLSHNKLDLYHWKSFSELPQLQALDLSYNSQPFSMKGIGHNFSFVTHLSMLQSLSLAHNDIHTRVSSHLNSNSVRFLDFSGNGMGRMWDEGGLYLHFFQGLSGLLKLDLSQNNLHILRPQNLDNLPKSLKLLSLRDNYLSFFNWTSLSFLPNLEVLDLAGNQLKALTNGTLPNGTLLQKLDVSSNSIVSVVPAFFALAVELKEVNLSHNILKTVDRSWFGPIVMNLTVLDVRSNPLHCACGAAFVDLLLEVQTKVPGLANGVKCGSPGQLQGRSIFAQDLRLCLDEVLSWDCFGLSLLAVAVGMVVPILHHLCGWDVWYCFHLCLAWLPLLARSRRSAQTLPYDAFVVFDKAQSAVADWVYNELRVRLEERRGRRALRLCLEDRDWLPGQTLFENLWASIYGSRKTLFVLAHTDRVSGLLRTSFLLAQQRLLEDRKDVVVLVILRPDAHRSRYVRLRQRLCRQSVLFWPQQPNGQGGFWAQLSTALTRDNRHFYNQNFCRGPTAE

PBMC [5] = test: Immunomodulatory activity in human PBMC assessed as induction of IL12 at 100 ug/ml after 24 hrs; type: functional, cell-based; method in brief: as §1
Splenocyte [6] = test: Immunomodulatory activity in C57BL/6 mouse splenocytes bearing TLR7 receptor assessed as IL12 release at 100 ug/ml after 24 hrs by ELISA; type: functional, cell-based
Method in brief: (§2)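 C57BL/6 splenocytes in RPMI 1640 with 10% FBS, penicillin/streptomycin, 2 mM L-glutamine, plated at 5 × 10^6 cells/mL; compounds in PBS added, 37 °C for 24 h. Supernatant IL-12 and IL-6 by ELISA; representative of three independent experiments.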

Splenocyte [7] = test: Immunomodulatory activity in C57BL/6 mouse splenocytes bearing TLR7 receptor assessed as IL6 release at 100 ug/ml after 24 hrs by ELISA; type: functional, cell-based; method in brief: as §2
[8] = target: Toll-like receptor 3 (Homo sapiens) (UniProt O15455); test: Activation of human TLR3 expressed in HEK293 assessed as induction of NF-kappaB activity reporter gene assay; type: cell-based
Sequence of Toll-like receptor 3 (Homo sapiens) (O15455 whole entry): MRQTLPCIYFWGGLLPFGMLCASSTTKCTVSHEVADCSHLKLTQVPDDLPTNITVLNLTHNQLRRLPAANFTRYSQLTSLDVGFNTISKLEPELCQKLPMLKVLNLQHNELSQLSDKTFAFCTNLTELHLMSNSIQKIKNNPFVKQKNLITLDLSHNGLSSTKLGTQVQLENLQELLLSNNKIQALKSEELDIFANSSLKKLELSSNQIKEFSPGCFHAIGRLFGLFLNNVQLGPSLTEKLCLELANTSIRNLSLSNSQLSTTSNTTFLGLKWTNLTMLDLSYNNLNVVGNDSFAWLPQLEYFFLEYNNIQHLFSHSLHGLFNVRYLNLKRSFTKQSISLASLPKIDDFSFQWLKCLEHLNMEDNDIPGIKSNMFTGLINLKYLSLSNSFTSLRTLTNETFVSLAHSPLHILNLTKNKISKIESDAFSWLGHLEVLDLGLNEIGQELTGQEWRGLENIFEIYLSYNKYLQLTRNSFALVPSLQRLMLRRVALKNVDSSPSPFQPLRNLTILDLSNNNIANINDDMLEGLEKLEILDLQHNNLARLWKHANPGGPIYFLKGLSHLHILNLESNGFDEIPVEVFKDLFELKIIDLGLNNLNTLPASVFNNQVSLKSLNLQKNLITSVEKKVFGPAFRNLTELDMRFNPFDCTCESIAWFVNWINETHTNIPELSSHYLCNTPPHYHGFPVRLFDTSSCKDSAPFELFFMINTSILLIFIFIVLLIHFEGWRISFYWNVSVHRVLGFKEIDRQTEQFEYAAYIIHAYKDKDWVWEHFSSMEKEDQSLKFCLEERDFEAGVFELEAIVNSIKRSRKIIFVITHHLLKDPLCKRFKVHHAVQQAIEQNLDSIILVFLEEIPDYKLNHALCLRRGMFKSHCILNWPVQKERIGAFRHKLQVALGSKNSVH

| fold change (FC) [1] | Ratio (Homo sapiens) | Activity [4] | Activity (Splenocyte [6]) | Activity (Splenocyte [7]) | Activity [8] | SMILES | IFN-alpha (PBMC [2]) | Activity (PBMC [3]) | Activity (PBMC [5]) |
| --- | --- | --- | --- | --- | --- | --- | --- | --- | --- |
| 23.7 | 11.9 | inactive | Active | Active | inactive | Nc1ccn([C@@H]2O[C@H](COP(=O)(S)O[C@H]3[C@@H](O)[C@H](n4cnc5c(N)ncnc54)O[C@@H]3CO)[C@@H](OP(=O)(S)OC[C@H]3O[C@@H](n4ccc(=O)[nH]c4=O)[C@H](O)[C@@H]3OP(=O)(S)OC[C@H]3O[C@@H](n4ccc(=O)[nH]c4=O)[C@H](O)[C@@H]3OP(=O)(S)OC[C@H]3O[C@@H](n4ccc5c(=O)[nH]c(N)nc54)[C@H](O)[C@@H]3OP(=O)(S)OC[C@H]3O[C@@H](n4cnc5c(N)ncnc54)[C@H](O)[C@@H]3OP(=O)(S)OC[C@H]3O[C@@H](n4cnc5c(N)ncnc54)[C@H](O)[C@@H]3OP(=O)(S)OC[C@H]3O[C@@H](n4ccc5c(=O)[nH]c(N)nc54)[C@H](O)[C@@H]3OP(=O)(S)OC[C@H]3O[C@@H](n4ccc(N)nc4=O)[C@H](O)[C@@H]3OP(=O)(S)OC[C@H]3O[C@@H](n4ccc(=O)[nH]c4=O)[C@H](O)[C@@H]3OP(=O)(S)OC[C@H]3O[C@@H](n4ccc(=O)[nH]c4=O)[C@H](O)[C@@H]3OP(=O)(S)OCC(O)COP(=O)(S)O[C@H]3[C@@H](O)[C@H](n4ccc(=O)[nH]c4=O)O[C@@H]3COP(=O)(S)O[C@H]3[C@@H](O)[C@H](n4ccc(=O)[nH]c4=O)O[C@@H]3COP(=O)(S)O[C@H]3[C@@H](O)[C@H](n4ccc(N)nc4=O)O[C@@H]3COP(=O)(S)O[C@H]3[C@@H](O)[C@H](n4ccc5c(=O)[nH]c(N)nc54)O[C@@H]3COP(=O)(S)O[C@H]3[C@@H](O)[C@H](n4cnc5c(N)ncnc54)O[C@@H]3COP(=O)(S)O[C@H]3[C@@H](O)[C@H](n4cnc5c(N)ncnc54)O[C@@H]3COP(=O)(S)O[C@H]3[C@@H](O)[C@H](n4ccc5c(=O)[nH]c(N)nc54)O[C@@H]3COP(=O)(S)O[C@H]3[C@@H](O)[C@H](n4ccc(=O)[nH]c4=O)O[C@@H]3COP(=O)(S)O[C@H]3[C@@H](O)[C@H](n4ccc(=O)[nH]c4=O)O[C@@H]3COP(=O)(S)O[C@H]3[C@@H](O)[C@H](n4ccc(N)nc4=O)O[C@@H]3COP(=O)(S)O[C@H]3[C@@H](O)[C@H](n4cnc5c(N)ncnc54)O[C@@H]3CO)[C@H]2O)c(=O)n1 (stereo partly drawn) | 218 pg/mL | 170 pg/mL | 442 pg/mL |
| 28.9 | 19.3 | inactive | Active | Active | inactive | Nc1ccn([C@@H]2O[C@H](CO)[C@@H](OP(=O)(S)OC[C@H]3O[C@@H](n4ccc(=O)[nH]c4=O)[C@H](O)[C@@H]3OP(=O)(S)OC[C@H]3O[C@@H](n4ccc(=O)[nH]c4=O)[C@H](O)[C@@H]3OP(=O)(S)OC[C@H]3O[C@@H](n4ccc5c(=O)[nH]c(N)nc54)[C@H](O)[C@@H]3OP(=O)(S)OC[C@H]3O[C@@H](n4ccc(=O)[nH]c4=O)[C@H](O)[C@@H]3OP(=O)(S)OC[C@H]3O[C@@H](n4ccc5c(=O)[nH]c(N)nc54)[C@H](O)[C@@H]3OP(=O)(S)OC[C@H]3O[C@@H](n4cnc5c(N)ncnc54)[C@H](O)[C@@H]3OP(=O)(S)OC[C@H]3O[C@@H](n4ccc5c(=O)[nH]c(N)nc54)[C@H](O)[C@@H]3OP(=O)(S)OC[C@H]3O[C@@H](n4ccc(N)nc4=O)[C@H](O)[C@@H]3OP(=O)(S)OC[C@H]3O[C@@H](n4ccc(=O)[nH]c4=O)[C@H](O)[C@@H]3OP(=O)(S)OC[C@H]3O[C@@H](n4ccc(=O)[nH]c4=O)[C@H](O)[C@@H]3OP(=O)(S)OCC(O)COP(=O)(S)O[C@H]3[C@@H](O)[C@H](n4ccc(=O)[nH]c4=O)O[C@@H]3COP(=O)(S)O[C@H]3[C@@H](O)[C@H](n4ccc(=O)[nH]c4=O)O[C@@H]3COP(=O)(S)O[C@H]3[C@@H](O)[C@H](n4ccc(N)nc4=O)O[C@@H]3COP(=O)(S)O[C@H]3[C@@H](O)[C@H](n4ccc5c(=O)[nH]c(N)nc54)O[C@@H]3COP(=O)(S)O[C@H]3[C@@H](O)[C@H](n4cnc5c(N)ncnc54)O[C@@H]3COP(=O)(S)O[C@H]3[C@@H](O)[C@H](n4ccc5c(=O)[nH]c(N)nc54)O[C@@H]3COP(=O)(S)O[C@H]3[C@@H](O)[C@H](n4ccc(=O)[nH]c4=O)O[C@@H]3COP(=O)(S)O[C@H]3[C@@H](O)[C@H](n4ccc5c(=O)[nH]c(N)nc54)O[C@@H]3COP(=O)(S)O[C@H]3[C@@H](O)[C@H](n4ccc(=O)[nH]c4=O)O[C@@H]3COP(=O)(S)O[C@H]3[C@@H](O)[C@H](n4ccc(=O)[nH]c4=O)O[C@@H]3COP(=O)(S)O[C@H]3[C@@H](O)[C@H](n4ccc(N)nc4=O)O[C@@H]3CO)[C@H]2O)c(=O)n1 (stereo partly drawn) | 138 pg/mL | 403 pg/mL | 1020 pg/mL |
